Laboratory results reported in ChEMBL document CHEMBL3227921, “Synthetic antagonists of in vivo responses by the rat uterus to oxytocin” (J Med Chem, 1979).
Calls of active or inactive are those of the source. The calls are words filed in the database; no cut-off is given here. Numbered stars: 1 amine (or outer) side, 2 acyl side, 3 side chain; on linkers, the order of the positions; unused ones are H or OH. Bridge positions count the residues as written; N and C are the ends. Square brackets hold non-standard residues; d marks the D form. Peptide text beside a SMILES is read from it. * marks the point of attachment. X1 = O=C(CC1(S[*:2])CCCCC1)[*:1]; X3 = CCC(CC)(CC(=O)[*:1])S[*:2]; X2 = CC(C)(CC(=O)[*:1])S[*:2]; X4 = NC(=O)NC(=O)CN*; Mpa = O=C(O)CCS

How the values were obtained:
[1] = target: T1, Oxytocin receptor (Rattus norvegicus, UniProt P70536); experiment: Antagonist activity at oxytocin receptor in rat uterus pretreated with diethylstilbestrol compound treated 1 min prior to oxytocin addition; assay type: tissue-based; conditions: read-out: pA2 (converted)
T1 sequence (P70536 whole entry): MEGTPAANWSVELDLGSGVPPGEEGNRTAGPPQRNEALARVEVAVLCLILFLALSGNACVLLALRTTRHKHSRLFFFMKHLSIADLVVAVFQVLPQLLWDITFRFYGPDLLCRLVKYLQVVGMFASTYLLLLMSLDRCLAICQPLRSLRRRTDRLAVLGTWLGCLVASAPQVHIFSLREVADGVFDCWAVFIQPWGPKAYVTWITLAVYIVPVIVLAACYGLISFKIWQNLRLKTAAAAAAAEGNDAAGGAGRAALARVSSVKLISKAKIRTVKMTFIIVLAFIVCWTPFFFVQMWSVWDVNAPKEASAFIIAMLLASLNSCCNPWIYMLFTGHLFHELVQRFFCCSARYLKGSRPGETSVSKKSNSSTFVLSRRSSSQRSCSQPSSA
Procedure, shortened: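 Isolated uterine horns from diethylstilbestrol-pretreated rats suspended in Munsick's solution without Mg2+. Isometric contractions recorded. Antagonist added to bath 1 min before agonist. pA2 calculated by Schild's method: negative log of the molar antagonist concentration that reduces the response to 2x units of agonist to the response to x units without antagonist. Mean ± SE over assay groups.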

[2] = target: T1, Oxytocin receptor; experiment: Antagonist activity at oxytocin receptor in rat uterus pretreated with diethylstilbestrol compound treated 1 min prior to oxytocin addition in presence of 0.5 mM Mg2+; assay type: tissue-based; conditions: read-out: pA2 (converted)
Procedure, shortened: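 Uterine horns from rats pretreated with diethylstilbestrol, bathed in Munsick's solution containing 0.5 mM Mg2+. Isometric contractions recorded, with antagonist added 1 min ahead of agonist. Schild pA2 taken as negative log molar antagonist concentration reducing the 2x-agonist response to the x-unit response without antagonist. Mean ± SE, number of assay groups given.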

[3] = system: Rattus norvegicus; experiment: Antioxytocic activity in iv dosed rat uterus pretreated with diethylstilbestrol compound treated 1 min prior to oxytocin injection; assay type: functional, organism-based; conditions: for Kb: read-out: pA2 (converted)
Procedure, shortened: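 Anesthetized diethylstilbestrol-pretreated rats, modified Bisset uterus assay. Antagonist given intravenously 1 min before agonist. Read-out was integrated intrauterine pressure over 10 min after agonist injection. In vivo "pA2" estimated by the Dyckes et al. method; pA2 6.00 corresponds to 67 nmol/kg i.v. and 7.00 to 6.7 nmol/kg. Mean ± SE over assay groups.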

[4] = (§1) Antagonist activity at rat vasopressin receptor
Procedure, shortened: (§2)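 Anesthetized rats, vasopressor responses recorded per Dekanski. Antagonist injected 1 min before agonist. In vivo "pA2" estimated by the method of Dyckes et al., which assumes a volume of distribution for the injected antagonist. Mean ± SE over assay groups.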

[5] = target: T2, Oxytocin receptor (Rattus norvegicus) (UniProt P70536); experiment: Partial agonist activity at oxytocin receptor in rat uterus pretreated with diethylstilbestrol compound treated 1 min prior to oxytocin addition in presence of 0.5 mM Mg2+
T2 sequence (whole entry): T1 sequence (P70536 whole entry)

[6] = species: Rattus norvegicus; experiment: as §1; procedure, shortened: as §2

Structure (SMILES) | Kb [1] [nM] | Kb [2] [nM] | Kb [3] [nM] | pA2 [4] | Activity [5] | Activity [3] | Activity [6]
COc1ccc(C[C@@H]2NC(=O)CC(C)(C)SSC[C@@H](C(=O)N3CCC[C@H]3C(=O)N[C@@H](CCCN=C(N)N)C(=O)NCC(N)=O)NC(=O)[C@H](CC(N)=O)NC(=O)[C@H](CCC(N)=O)NC(=O)[C@H](Cc3ccccc3)NC2=O)cc1 (Y(Me)FQNCPRG-NH2; linker N-5 via X2) | 24.5 | – | – | – | – | – | –
CC[C@H](C)[C@@H]1NC(=O)[C@H](Cc2ccc(OC)cc2)NC(=O)CC(C)(C)SSC[C@@H](C(=O)N2CCC[C@H]2C(=O)N[C@@H](CC(C)C)C(=O)NCC(N)=O)NC(=O)[C@H](CC(N)=O)NC(=O)[C@H](CCC(N)=O)NC1=O (Y(Me)IQNCPLG-NH2; linker N-5 via X2) | 17.4 | 15.8 | 138 | 7.59 | – | – | –
CC[C@H](C)[C@@H]1NC(=O)[C@H](Cc2ccc(OC)cc2)NC(=O)CC(C)(C)SSC[C@@H](C(=O)N2CCC[C@H]2C(=O)N[C@@H](CC(C)C)C(=O)NCC(N)=O)NC(=O)[C@H](CC(N)=O)NC(=O)[C@H]([C@@H](C)O)NC1=O (Y(Me)ITNCPLG-NH2; linker N-5 via X2) | 22.9 | 16.2 | 145 | 7.32 | – | – | –
CC[C@H](C)[C@@H]1NC(=O)[C@H](Cc2ccc(O)cc2)NC(=O)CC2(CCCCC2)SSC[C@@H](C(=O)N2CCC[C@H]2C(=O)N[C@@H](CC(C)C)C(=O)NCC(N)=O)NC(=O)[C@H](CC(N)=O)NC(=O)[C@H](CCC(N)=O)NC1=O (YIQNCPLG-NH2; linker N-5 via X1) | 24.5 | 70.8 | 224 | – | – | – | –
CC[C@H](C)[C@@H]1NC(=O)[C@H](Cc2ccc(O)cc2)NC(=O)CC(C)(C)SSC[C@@H](C(=O)N2CCC[C@H]2C(=O)N[C@@H](CC(C)C)C(=O)NCC(N)=O)NC(=O)[C@H](CC(N)=O)NC(=O)[C@H](CCC(N)=O)NC1=O (YIQNCPLG-NH2; linker N-5 via X2) | – | 2340 | – | – | Active | – | –
CC[C@H](C)[C@@H]1NC(=O)[C@H](Cc2ccc(O)cc2)NC(=O)CC(CC)(CC)SSC[C@@H](C(=O)N2CCC[C@H]2C(=O)N[C@@H](CC(C)C)C(=O)NCC(N)=O)NC(=O)[C@H](CC(N)=O)NC(=O)[C@H](CCC(N)=O)NC1=O (YIQNCPLG-NH2; linker N-5 via X3) | 28.2 | 151 | 631 | 6.83 | – | – | –
CC[C@H](C)[C@@H]1NC(=O)[C@H](Cc2ccc(O)cc2)NC(=O)CC2(CCCCC2)SSC[C@@H](C(=O)N2CCC[C@H]2C(=O)N[C@@H](CC(C)C)C(=O)NCC(N)=O)NC(=O)[C@H](CC(N)=O)NC(=O)[C@H]([C@@H](C)O)NC1=O (YITNCPLG-NH2; linker N-5 via X1) | 12.3 | 15.5 | 115 | 5.86 | – | – | –
CC[C@H](C)[C@@H]1NC(=O)[C@H](Cc2ccc(O)cc2)NC(=O)CC(C)(C)SSC[C@@H](C(=O)N2CCC[C@H]2C(=O)N[C@@H](CC(C)C)C(=O)NCC(N)=O)NC(=O)[C@H](CC(N)=O)NC(=O)[C@H]([C@@H](C)O)NC1=O (YITNCPLG-NH2; linker N-5 via X2) | 30.2 | 589 | 490 | 6.67 | Active | – | –
CC[C@H](C)[C@@H]1NC(=O)[C@H](Cc2ccc(O)cc2)NC(=O)CC(CC)(CC)SSC[C@@H](C(=O)N2CCC[C@H]2C(=O)N[C@@H](CC(C)C)C(=O)NCC(N)=O)NC(=O)[C@H](CC(N)=O)NC(=O)[C@H]([C@@H](C)O)NC1=O (YITNCPLG-NH2; linker N-5 via X3) | 19.1 | 43.7 | 339 | 6.3 | – | – | –
CC[C@H](C)[C@@H]1NC(=O)[C@H](Cc2ccc(OC)cc2)NC(=O)CCSSC[C@@H](C(=O)N2CCC[C@H]2C(=O)N[C@@H](CC(C)C)C(=O)NCC(=O)NC(N)=O)NC(=O)[C@H](CC(N)=O)NC(=O)[C@H](CCC(N)=O)NC1=O ([Mpa]Y(Me)IQNCPL-X4; disulfide 1-6) | 126 | 245 | – | – | – | Active | Active
